# Published values gathered from unrelated publications.
# Lines come from different studies, so protocols differ.
Structure (SMILES),organism,assay,system,conditions,quantity,value
CNC(C)C1CCC(N)C(OC2C(N)CC(N)C(OC3OCC(C)(O)C(NC)C3O)C2O)O1 (centres unmarked),Escherichia coli,"microbial killing, broth dilution",ATCC25922,24 h,MBC,4000 µM
CCOC(=O)/C=C1/SC(N/N=C/c2c(-c3ccc(F)cc3)nc3ncccn23)=NC1=O,Escherichia coli,"microbial growth, well diffusion",ATCC25922,100 µg/mL,inhibition zone,10 mm
O=c1cc(Nc2ccccc2)c2ccccc2o1,Escherichia coli,"microbial growth, broth dilution",,,MIC90,9 µg/mL
CN[C@H](CC(C)C)C(=O)N[C@H]1C(=O)N[C@@H](CC(N)=O)C(=O)N[C@H]2C(=O)N[C@H]3C(=O)N[C@H](C(=O)N[C@H](C(=O)O)c4cc(O)cc(O)c4-c4cc3ccc4O)[C@H](O)c3ccc(c(Cl)c3)Oc3cc2cc(c3O[C@@H]2O[C@H](CO)[C@@H](O)[C@H](O)[C@H]2O[C@H]2C[C@](C)(N)[C@H](O)[C@H](C)O2)Oc2ccc(cc2Cl)[C@H]1O,Staphylococcus aureus,"microbial growth, agar dilution",ATCC29213,,MIC,1 µg/mL
CC(=O)c1sc(N/N=C/c2c(-c3ccccc3)nc3ncccn23)nc1C,Escherichia coli,"microbial growth, well diffusion",ATCC25922,100 µg/mL,inhibition zone,14 mm
CN[C@H](CC(C)C)C(=O)N[C@H]1C(=O)N[C@@H](CC(N)=O)C(=O)N[C@H]2C(=O)N[C@H]3C(=O)N[C@H](C(=O)N[C@H](C(=O)O)c4cc(O)cc(O)c4-c4cc3ccc4O)[C@H](O)c3ccc(c(Cl)c3)Oc3cc2cc(c3O[C@@H]2O[C@H](CO)[C@@H](O)[C@H](O)[C@H]2O[C@H]2C[C@](C)(N)[C@H](O)[C@H](C)O2)Oc2ccc(cc2Cl)[C@H]1O,Micrococcus luteus,"microbial growth, broth dilution",ATCC4698,,MIC,0.34 µM
O=C1C(=O)c2cccnc2-c2ncccc21,Angiostrongylus cantonensis,parasite motility,,"24 h, larva",EC50,25.6 µM
CN[C@H](CC(C)C)C(=O)N[C@H]1C(=O)N[C@@H](CC(N)=O)C(=O)N[C@H]2C(=O)N[C@H]3C(=O)N[C@H](C(=O)N[C@H](C(=O)O)c4cc(O)cc(O)c4-c4cc3ccc4O)[C@H](O)c3ccc(c(Cl)c3)Oc3cc2cc(c3O[C@@H]2O[C@H](CO)[C@@H](O)[C@H](O)[C@H]2O[C@H]2C[C@](C)(N)[C@H](O)[C@H](C)O2)Oc2ccc(cc2Cl)[C@H]1O,Micrococcus luteus,"microbial growth, broth dilution",DSM1790,,MIC,0.17 µM
CCCS(=O)(=O)Oc1ccc(C=NNC(=O)CSc2nc3ccc(Cl)cc3c(=O)n2-c2ccccc2)cc1,Staphylococcus aureus,"microbial growth, well diffusion",MRSA,20 µg/mL,inhibition zone,2 mm
OC(Cn1cncn1)(Cn1cncn1)c1ccc(F)cc1F,Alternaria solani,"microbial growth, broth dilution",,,MIC,16 µg/mL
CCCSc1ccc2nc(NC(=O)OC)[nH]c2c1,Angiostrongylus cantonensis,parasite motility,,"24 h, larva",EC50,10.7 µM
CCS(=O)(=O)Oc1cc(C=NNC(=O)CSc2nc3c(C)cccc3c(=O)n2-c2ccccc2)ccc1OC,Staphylococcus aureus,"microbial growth, well diffusion",MRSA,20 µg/mL,inhibition zone,3 mm
CC1(C)S[C@@H]2[C@H](NC(=O)[C@H](N)c3ccccc3)C(=O)N2[C@H]1C(=O)O,Micrococcus luteus,"microbial growth, broth dilution",ATCC4698,43 h,MIC,0.5 µg/mL
C=C[C@]1(C)C[C@@H](OC(=O)CS[C@@H]2C[C@H]3CC[C@@H](C2)N3C)[C@]2(C)[C@H](C)CC[C@]3(CCC(=O)[C@H]32)[C@@H](C)[C@@H]1O,Staphylococcus aureus,microbial growth,MSSA,clinical isolate,MIC90,0.0625 µg/mL
